Screens as filed in PubChem.
Sampled rows, rich in hits. Any-hit rate of the full collection: about 2.9%.
OX1R antag-1 – antagonists of human orexin 1 receptor (OX1R); Orexin/Hypocretin receptor type 1 (Homo sapiens), O43613; OX1R-expressing cells, FRET antagonist read-out; AID 485270, 2010; actives 1.8% (n = 330,000); inhibition, % at 6.6 µM; in the data active = inhibition mostly above about 38%, no sharp cut-off; inactive = mostly below about 40%
Target sequence (O43613 whole entry, looked up): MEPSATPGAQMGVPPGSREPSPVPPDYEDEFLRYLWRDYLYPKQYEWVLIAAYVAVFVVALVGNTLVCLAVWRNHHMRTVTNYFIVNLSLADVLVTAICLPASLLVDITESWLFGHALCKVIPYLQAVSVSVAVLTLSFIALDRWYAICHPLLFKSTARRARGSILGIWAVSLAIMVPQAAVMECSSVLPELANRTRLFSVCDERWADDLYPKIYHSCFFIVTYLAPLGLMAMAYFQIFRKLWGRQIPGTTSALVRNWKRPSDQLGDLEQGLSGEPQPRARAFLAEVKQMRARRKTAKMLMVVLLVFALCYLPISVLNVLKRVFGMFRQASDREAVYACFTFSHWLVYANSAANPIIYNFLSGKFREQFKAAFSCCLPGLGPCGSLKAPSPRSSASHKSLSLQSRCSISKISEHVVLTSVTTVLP
CHO-K1 Ca antag – nonselective inhibitor or artifact in parental CHO-K1 cells | ATP-induced calcium, Fluo-8 fluorescence | inhibition, % at 3 µM | actives 0.6% (n = 360,000);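 active = inhibition above a per-plate cutoff, the plate's mean sample inhibition plus 3 SD, cut at about 24% in these data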
M1 PAM parental – nonselective calcium activators in parental CHO-K1 cells, primary screen, counter-screen for M1 PAM project, cell-based, Fluo-8 calcium fluorescence, full deck, 1536-well. activation, % at 3 µM. actives 0.02% (n = 360,000). ATP EC20; 0% at ATP EC20, 100% at ATP max;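 active = activation above the run cutoff, the mean activation of all test compounds plus 3 SD, cut at about 40% in these data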;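 also: peak over basal fluorescence ratio in a 140 s read after ATP addition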
OX1R antag-2 – OX1R (HCRTR1) antagonists, primary screen, fluorescence, CHO/OX1R cells, Fluo-8 calcium, orexin A; Orexin/Hypocretin receptor type 1 (Homo sapiens), O43613; Fluo-8 calcium fluorescence; inhibition, % at 5 µM; actives 0.43% (n = 330,000);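 active = inhibition above its plate's threshold, mean inhibition of all tested compounds on the plate plus 3 SD, cut at about 37% in these data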
CHO parental Ca – ATP-evoked calcium signal inhibitors, parental CHO, primary screen, counter-screen for OX1R antagonist project, cell-based, fluorescence, Fluo-8 calcium dye | parental CHO-K1, ATP-induced calcium, Fluo-8 fluorescence | inhibition, % at 5.6 µM | actives 0.63% (n = 330,000);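 active = inhibition above that plate's mean sample inhibition plus 3 SD, cut at about 26% in these data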
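material = parental CHO cells | also added = ATP as calcium-mobilizing challenge | dosing = single point at 5.6 µM | detection = intracellular calcium via Fluo-8 no-wash fluorescent dye | read-out = % inhibition | benchmarks = low control ATP plus DMSO, high control DMSO only | repeats = one well per compound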
CHO-K1 Ca ag – counter-screen for M1 agonists: effect in parental CHO-K1 cells | Fluo-8 calcium fluorescence; scaled to maximal ATP response, vehicle zero | activation, % at 3 µM | actives 0.48% (n = 360,000) | AID 602248, 2012; in the data active = activation above about 15%;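 also: untransfected CHO-K1 host cells lacking M1 receptor as counterscreen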
OX1R Fluo8 conf – OX1R (HCRTR1) antagonists, confirmation, fluorescence, CHO/OX1R cells, Fluo-8 calcium, orexin A; shares compounds with OX1R antag-2; orexin A calcium Fluo-8 fluorescence; inhibition, % at 5 µM; actives 38% (n = 1,100); in the data active = inhibition above about 29%
CHO Ca triplic – ATP-evoked calcium inhibition in parental CHO, counter-screen for OX1R antagonist project, cell-based, fluorescence, CHO-K1, triplicate; shares compounds with OX1R antag-2; actives 9.3% (n = 1,100); inhibition, % at 5.6 µM; ATP-induced calcium, Fluo-8 fluorescence;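 active = inhibition above a per-plate limit, the mean inhibition of that plate's test compounds plus 3 SD, cut at about 25% in these data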
Of the large screens only hits and unclear results are named; the others gave an inactive call (follow-up assays come after a bar, where shown).

COc1ccc2nc(-c3ccccc3)cc(C(=O)OCC(=O)N3CC(C)OC(C)C3)c2c1 (stereo not drawn)	none
CC(NC(=O)CCNC(=O)c1ccco1)c1ccc(F)cc1 (stereo not drawn)	none
O=C(CN1C(=O)C2C3C=CC(C3)C2C1=O)OCC(=O)c1ccc(Br)cc1 (stereo not drawn)	none
O=C(C[n+]1ccccc1)N/N=C/c1cc(Br)ccc1O	none
O=C(CSc1cn(CCNC(=O)c2cccs2)c2ccccc12)NC1CCCCC1	OX1R antag-1 41
Cc1ccc(NC(=O)c2ccc(OC(=O)c3ccco3)cc2)cc1	none
Cc1ccccc1-n1c2nc(=O)n(C)c(=O)c-2cc2ccccc21	OX1R antag-1 65
COc1ccc(N(CC(=O)Nc2cccc(N(C)S(C)(=O)=O)c2)S(=O)(=O)c2ccccc2)cc1Cl	OX1R antag-2 59 | OX1R Fluo8 conf 56 | CHO Ca triplic inactive
O=C1Nc2ccccc2C1=O	none
CC(C)C(=O)N1CCN(c2ccc(NC(=O)COc3ccccc3[N+](=O)[O-])cc2)CC1	CHO-K1 Ca antag 39.7 | OX1R Fluo8 conf inactive | CHO Ca triplic inactive
CCN(CC)S(=O)(=O)c1cccc(C(=O)N/N=C/c2ccc(OC)c(O)c2)c1	CHO-K1 Ca antag 26.6
C[C@@H]1CN([C@@H](C)CO)C(=O)CCCn2nncc2CO[C@H]1CN(C)C	none (no result: OX1R antag-1, OX1R antag-2, CHO parental Ca)
O=C(CCCOc1ccccc1)Nc1ccc(Cl)c(S(=O)(=O)N2CCOCC2)c1	none | OX1R Fluo8 conf inactive | CHO Ca triplic inactive
O=C1CCN(C2CCN(Cc3nc(Cc4ccccc4F)no3)CC2)CCN1	none
CN(C)c1ccc(-c2csc(C(O)c3ccc(F)cc3)n2)cc1 (stereo not drawn)	CHO-K1 Ca ag 23.0 (no result: OX1R antag-1, OX1R antag-2, CHO parental Ca)
Cc1sc2ncnc(N3CCC(C(=O)N4CC(C)SC4=Nc4ccc(Cl)cc4)CC3)c2c1C (stereo not drawn)	none (no result: OX1R antag-1, OX1R antag-2, CHO parental Ca)
CN(C)S(=O)(=O)c1ccc(C(=O)NCCc2ccco2)cc1	none
Cc1ccc(Oc2ccc(NC(=O)c3ccco3)cc2)cc1	CHO-K1 Ca antag 27
COc1ccc(Br)cc1/C=N/NC(=O)c1cc(OC)c(OC)c(OC)c1	none
COc1ccc(OCc2n(CC(=O)OC3CC(C)CCC3C(C)C)c3ccccc3[n+]2C)cc1 (stereo not drawn)	OX1R antag-2 40 | OX1R Fluo8 conf 47 | CHO Ca triplic inactive
CCOC(=O)C1=C(CC)Nc2ccccc2N=C1NC(=O)Nc1ccc(Cl)c(Cl)c1	OX1R antag-1 96, OX1R antag-2 64, CHO parental Ca 64
COc1ccc(C(O)c2nc(-c3cccc(CO)c3)cs2)cc1 (stereo not drawn)	none (no result: OX1R antag-1, OX1R antag-2, CHO parental Ca)
Cc1cc(C)c(NC(=O)CSc2ccc3nnc(CCNC(=O)c4ccccc4)n3n2)c(C)c1	none
O=C(N/C(=C/c1cccc(Br)c1)c1nc(=S)[nH][nH]1)c1ccccc1	none | OX1R Fluo8 conf 49 | CHO Ca triplic inactive
O=C(c1cccc(Cl)c1)N1CCN(c2ccccn2)CC1	none
Cc1ccc(C)c(N(C(=O)CNC(=O)c2ccco2)C(C(=O)NC2CCCC2)c2ccncc2)c1 (stereo not drawn)	none
COc1cc(/C=N/NC(=O)c2ccc3c(c2)OCCO3)c(Br)c(Br)c1O	OX1R antag-1 65
Cc1csc(NC(=O)C(C)Oc2ccc(Cl)cc2C)n1 (stereo not drawn)	none
COc1ccc(N(CC(=O)Nc2cccc(N(C)S(C)(=O)=O)c2)S(=O)(=O)c2ccc(C)cc2)cc1	none | OX1R Fluo8 conf inactive | CHO Ca triplic inactive
O=C(N/N=C/c1ccccn1)c1ccc([N+](=O)[O-])cc1Cl	none
CSCCC(NC(=O)c1ccccc1Cl)C(=O)N1CCCC(C)C1 (stereo not drawn)	none (no result: OX1R antag-1, OX1R antag-2, CHO parental Ca)
COc1ccc(-c2csc(C(O)c3ccc(OC)cc3)n2)cc1 (stereo not drawn)	none (no result: OX1R antag-1, OX1R antag-2, CHO parental Ca)
CCCn1c(N)c(C(=O)CSc2nc3ccccc3s2)c(=O)[nH]c1=O	OX1R antag-2 45 | OX1R Fluo8 conf inactive | CHO Ca triplic inactive
Nc1[nH]c(C(=O)c2ccccc2)c(-c2ccccc2Br)c1C(=O)c1ccccc1	M1 PAM parental 42.1 (no result: OX1R antag-1, OX1R antag-2, CHO parental Ca)
COc1ccc2c(COC(=O)c3cccc(S(=O)(=O)NCC(C)C)c3)cc(=O)oc2c1	OX1R antag-2 46, CHO-K1 Ca ag 17 | OX1R Fluo8 conf 42 | CHO Ca triplic inactive
COc1ccc(N2CCN(C(=O)Cn3nnc(-c4ccccc4N)n3)CC2)cc1	none
COc1ccc(-c2csc(C(C)(O)c3cccc(F)c3)n2)cn1 (stereo not drawn)	none (no result: OX1R antag-1, OX1R antag-2, CHO parental Ca)
COc1cccc(S(=O)(=O)NCc2ccc(C(=O)Nc3cccc(Cl)c3)cc2)c1	OX1R antag-2 45 | OX1R Fluo8 conf inactive | CHO Ca triplic inactive
CC(c1ccccc1C(O)(c1ccccc1)c1ccccc1)N(C)C (stereo not drawn)	CHO parental Ca 30.2, CHO-K1 Ca ag 23.3
Cc1ccc(-n2nc(C)c(=O)c(-c3ccccc3)c2NC(=O)C(C)C)cc1	none
CCn1c2c(c(=N)c3c1CCC3)CCCC2	none
Cc1ccc(S(=O)(=O)N2CCC(C(=O)OCC(=O)N(C)C3CCS(=O)(=O)C3)CC2)cc1C (stereo not drawn)	none
N#CCC(=O)Nc1ccc(C(=O)OCC(=O)NC(=O)NCc2ccco2)cc1	none
O=C(Nc1ccc(Oc2ccccc2)nc1)C1CCN(Cc2cccc(F)c2)CC1	CHO-K1 Ca ag 23.7
O=C(NCCn1cc(SCC(=O)N2CCOCC2)c2ccccc21)c1c(F)cccc1F	none
Cc1cccc(NCCC(=O)c2ccc([N+](=O)[O-])cc2)c1C	OX1R antag-1 42
O=C(COC(=O)c1ccc2c(c1Cl)C(=O)c1ccccc1C2=O)NC1CC1	OX1R antag-1 60.8
COc1cc(CN2CC(=O)N(c3ccccc3Cl)C2=S)cc(OC)c1OC	CHO-K1 Ca ag 19.0 | OX1R Fluo8 conf 68.0 | CHO Ca triplic inactive
CC(O)c1c(-c2ccccc2)nn(C)c1Cl (stereo not drawn)	CHO-K1 Ca antag 28
